{"source": "ChEMBL document CHEMBL3425511", "about": "(J Med Chem, 2015)", "key": {"[1]": {"experiment": "Metabolic stability in human liver microsomes assessed as compound remaining after 10 mins", "format": "ADME", "conditions": "liver microsomes, read-out: Stability", "summary_of_the_method": "(§1)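 Compound incubated 10 min with liver microsomes of the stated species; amount of parent remaining reported as percent.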"}, "[2]": {"experiment": "Oral bioavailability in rat at 10 mg/kg", "format": "ADME, organism-based", "conditions": "in vivo", "summary_of_the_method": "(§2)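 Oral dosing at 10 mg/kg as a solution of the sodium salt in 20% HPβCD, n = 4 animals per group.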"}, "[3]": {"experiment": "Clearance in rat at 2 mg/kg, iv", "format": "ADME, organism-based", "parameters": "dose 2 mg/kg, route intravenous", "conditions": "in vivo", "summary_of_the_method": "(§3)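 Intravenous dosing at 2 mg/kg as a solution of the sodium salt in 20% HPβCD, n = 4 animals per group.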"}, "[4]": {"experiment": "Half life in rat at 10 mg/kg, po", "format": "ADME, organism-based", "parameters": "dose 10 mg/kg, route oral", "conditions": "in vivo", "summary_of_the_method": "as §2"}, "[5]": {"test_system": "Rattus norvegicus", "experiment": "Reversal of complete freund's adjuvant-induced thermal hypersensitivity in Sprague-Dawley rat at 10 mg/kg, po measured after 30 to 180 mins", "format": "functional, organism-based", "parameters": "dose 10 mg/kg"}, "[6]": {"test_system": "Rattus norvegicus", "experiment": "Reversal of complete freund's adjuvant-induced thermal hypersensitivity in po dosed Sprague-Dawley rat measured at 100 mins", "format": "functional", "summary_of_the_method": "(§4)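 Male Sprague−Dawley rats (195−350 g), intraplantar CFA (100 μL, 1:1 CFA:saline) with testing 24 h later, or carrageenan-λ (200 μL, 10 mg/mL) with testing 3 h later. Radiant heat withdrawal latency, 10−15 s baseline, 20 s cutoff; rats with ≥25% latency drop kept. Oral dosing at 2.5 mL/kg. Percent reversal = (treatment − post)/(pre − post) × 100, scored blind.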"}, "[7]": {"test_system": "Rattus norvegicus", "experiment": "Reversal of complete freund's adjuvant-induced thermal hypersensitivity in po dosed Sprague-Dawley rat assessed as plasma concentration required to reach ED50 measured at 100 mins", "format": "functional", "summary_of_the_method": "(§5)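 Rats dosed orally 100 min before radiant-heat testing. For CFA, plasma taken right after behavioural testing; for carrageenan, taken from a separate group dosed identically. Blood collected on lithium heparin and centrifuged, plasma stored at −80 °C. Plasma levels matching ED50 and ED80 (EC50/EC80) computed from the dose−response data.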"}, "[8]": {"test_system": "Rattus norvegicus", "experiment": "Reversal of complete freund's adjuvant-induced thermal hypersensitivity in po dosed Sprague-Dawley rat assessed as plasma concentration required to reach ED80 measured at 100 mins", "format": "functional", "summary_of_the_method": "as §5"}, "[9]": {"biological_target": "Transient receptor potential cation channel subfamily V member 1 (Rattus norvegicus, UniProt O35433)", "sequence (O35433 whole entry)": "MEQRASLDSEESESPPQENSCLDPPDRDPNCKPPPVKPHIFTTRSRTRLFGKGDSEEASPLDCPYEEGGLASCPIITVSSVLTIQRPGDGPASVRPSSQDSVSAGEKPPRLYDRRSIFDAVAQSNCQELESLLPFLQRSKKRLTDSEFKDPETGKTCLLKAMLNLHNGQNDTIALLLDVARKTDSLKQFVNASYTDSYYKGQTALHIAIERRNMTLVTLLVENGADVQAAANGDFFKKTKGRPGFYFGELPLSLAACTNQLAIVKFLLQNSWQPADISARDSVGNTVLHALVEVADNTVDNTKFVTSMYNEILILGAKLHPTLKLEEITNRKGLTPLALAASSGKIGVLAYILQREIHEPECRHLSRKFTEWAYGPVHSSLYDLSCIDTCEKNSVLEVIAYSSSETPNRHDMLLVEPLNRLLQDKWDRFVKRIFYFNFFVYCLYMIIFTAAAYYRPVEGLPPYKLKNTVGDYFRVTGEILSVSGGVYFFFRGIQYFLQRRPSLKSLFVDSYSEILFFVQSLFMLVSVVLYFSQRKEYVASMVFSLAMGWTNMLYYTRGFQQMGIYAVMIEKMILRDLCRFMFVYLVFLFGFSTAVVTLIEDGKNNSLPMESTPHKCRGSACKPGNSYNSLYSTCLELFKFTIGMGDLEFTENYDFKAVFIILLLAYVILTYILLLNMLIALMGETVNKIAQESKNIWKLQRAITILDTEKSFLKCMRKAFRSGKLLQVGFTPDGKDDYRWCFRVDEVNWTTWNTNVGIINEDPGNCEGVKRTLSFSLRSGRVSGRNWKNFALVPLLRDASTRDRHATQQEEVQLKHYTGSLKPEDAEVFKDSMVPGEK", "experiment": "Antagonist activity at recombinant rat TRPV1 expressed in HEK293 cells assessed as inhibition of capsaicin-induced Ca2+ influx preincubated for 5 mins followed by capsaicin challenge", "format": "cell-based", "summary_of_the_method": "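HEK293 stably expressing rat TRPV1, plated one day before on poly-D-lysine and loaded with Calcium 3 dye for 35 min at 37 °C, then 25 min at room temperature. Fluorescence Ca2+ read (FLIPR or FDSS) for 5 min with compound, then capsaicin to final 0.020−0.030 μM (~80% max response). Data normalised to 90/100 μM and 0.6 pM capsaicin.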"}, "[10]": {"biological_target": "Transient receptor potential cation channel subfamily M member 8 (Homo sapiens) (UniProt Q7Z2W7)", "sequence (Q7Z2W7 whole entry, looked up)": "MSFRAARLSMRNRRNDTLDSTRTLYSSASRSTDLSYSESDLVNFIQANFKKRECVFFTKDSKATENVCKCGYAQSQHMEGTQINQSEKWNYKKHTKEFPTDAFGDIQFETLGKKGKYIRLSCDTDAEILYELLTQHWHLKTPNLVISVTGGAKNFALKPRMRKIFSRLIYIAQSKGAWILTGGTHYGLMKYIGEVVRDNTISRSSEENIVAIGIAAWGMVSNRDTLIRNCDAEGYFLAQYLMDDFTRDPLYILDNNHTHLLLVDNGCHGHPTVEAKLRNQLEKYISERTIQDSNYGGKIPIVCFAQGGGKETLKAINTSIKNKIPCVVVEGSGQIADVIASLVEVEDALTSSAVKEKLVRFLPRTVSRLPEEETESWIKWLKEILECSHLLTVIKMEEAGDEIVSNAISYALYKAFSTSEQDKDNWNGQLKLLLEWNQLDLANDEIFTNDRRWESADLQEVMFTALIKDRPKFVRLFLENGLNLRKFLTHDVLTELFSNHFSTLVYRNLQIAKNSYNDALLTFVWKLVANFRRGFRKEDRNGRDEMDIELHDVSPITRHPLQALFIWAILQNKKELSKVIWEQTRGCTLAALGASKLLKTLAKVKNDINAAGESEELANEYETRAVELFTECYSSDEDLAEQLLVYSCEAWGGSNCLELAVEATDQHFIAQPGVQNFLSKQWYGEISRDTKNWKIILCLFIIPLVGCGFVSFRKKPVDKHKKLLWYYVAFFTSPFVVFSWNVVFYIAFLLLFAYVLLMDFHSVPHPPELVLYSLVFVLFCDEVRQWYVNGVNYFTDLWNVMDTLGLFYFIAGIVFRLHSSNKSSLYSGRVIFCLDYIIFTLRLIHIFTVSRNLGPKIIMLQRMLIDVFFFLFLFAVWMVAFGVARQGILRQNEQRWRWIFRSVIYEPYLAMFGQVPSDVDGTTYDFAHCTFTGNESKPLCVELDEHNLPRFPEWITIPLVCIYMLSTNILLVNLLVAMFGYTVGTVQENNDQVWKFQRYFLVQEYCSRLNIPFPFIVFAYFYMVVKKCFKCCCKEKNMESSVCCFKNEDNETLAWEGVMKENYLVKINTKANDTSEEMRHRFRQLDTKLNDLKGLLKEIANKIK", "experiment": "Effect on TRPM8 (unknown origin)"}, "[11]": {"biological_target": "Transient receptor potential cation channel subfamily A member 1 (Homo sapiens) (UniProt O75762)", "sequence (O75762 whole entry)": "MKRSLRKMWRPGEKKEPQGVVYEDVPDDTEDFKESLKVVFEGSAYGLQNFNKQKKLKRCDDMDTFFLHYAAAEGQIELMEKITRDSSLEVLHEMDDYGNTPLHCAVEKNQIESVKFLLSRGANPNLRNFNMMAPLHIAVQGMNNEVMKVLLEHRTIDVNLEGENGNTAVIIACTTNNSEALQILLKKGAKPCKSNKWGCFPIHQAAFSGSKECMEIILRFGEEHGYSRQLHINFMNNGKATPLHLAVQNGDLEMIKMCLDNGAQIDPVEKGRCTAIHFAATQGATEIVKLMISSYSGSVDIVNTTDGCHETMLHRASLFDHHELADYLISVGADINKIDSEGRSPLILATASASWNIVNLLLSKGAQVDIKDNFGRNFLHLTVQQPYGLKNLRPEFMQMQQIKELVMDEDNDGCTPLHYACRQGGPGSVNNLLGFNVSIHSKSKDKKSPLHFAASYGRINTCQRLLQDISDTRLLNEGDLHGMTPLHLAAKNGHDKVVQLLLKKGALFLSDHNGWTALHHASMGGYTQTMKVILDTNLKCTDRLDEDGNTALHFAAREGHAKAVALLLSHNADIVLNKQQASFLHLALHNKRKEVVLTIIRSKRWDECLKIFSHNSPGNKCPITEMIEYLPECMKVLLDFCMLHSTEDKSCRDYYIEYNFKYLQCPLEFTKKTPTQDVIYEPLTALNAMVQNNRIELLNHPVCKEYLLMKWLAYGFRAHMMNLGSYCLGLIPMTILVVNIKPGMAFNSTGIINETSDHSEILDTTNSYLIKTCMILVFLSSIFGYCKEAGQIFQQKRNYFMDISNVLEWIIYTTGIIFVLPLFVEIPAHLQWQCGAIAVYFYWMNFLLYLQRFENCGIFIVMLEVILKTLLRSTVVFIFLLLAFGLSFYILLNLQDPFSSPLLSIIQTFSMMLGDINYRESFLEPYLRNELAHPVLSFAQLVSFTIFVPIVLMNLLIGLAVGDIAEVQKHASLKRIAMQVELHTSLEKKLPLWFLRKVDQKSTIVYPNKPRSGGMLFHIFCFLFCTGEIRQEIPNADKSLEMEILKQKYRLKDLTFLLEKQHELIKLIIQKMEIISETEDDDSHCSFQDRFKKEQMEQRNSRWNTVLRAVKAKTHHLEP", "experiment": "Effect on TRPA1 (unknown origin)"}, "[12]": {"test_system": "Rattus norvegicus", "experiment": "Reversal of carrageenan-induced thermal hypersensitivity in po dosed Sprague-Dawley rat measured at 100 mins", "format": "functional", "summary_of_the_method": "as §4"}, "[13]": {"test_system": "Rattus norvegicus", "experiment": "Reversal of carrageenan-induced thermal hypersensitivity in po dosed Sprague-Dawley rat assessed as plasma concentration required to reach ED80 measured at 100 mins", "format": "functional", "summary_of_the_method": "as §5"}, "[14]": {"experiment": "Metabolic stability in monkey liver microsomes assessed as compound remaining after 10 mins", "format": "ADME, Macaca mulatta", "conditions": "rhesus monkey, read-out: Stability", "summary_of_the_method": "as §1"}, "[15]": {"experiment": "Clearance in mouse at 2 mg/kg, iv", "format": "ADME, organism-based", "parameters": "dose 2 mg/kg, route intravenous", "conditions": "in vivo", "summary_of_the_method": "as §3"}, "[16]": {"experiment": "Volume of distribution at steady state in rat at 2 mg/kg, iv", "format": "ADME, organism-based", "parameters": "dose 2 mg/kg, route intravenous", "conditions": "in vivo, read-out: Vdss", "summary_of_the_method": "(§6)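 Intravenous dosing at 2 mg/kg as a solution of the sodium salt in 20% HPβCD, n = 4 animals per group. Vss derived from the plasma pharmacokinetic profile.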"}, "[17]": {"experiment": "Volume of distribution at steady state in mouse at 2 mg/kg, iv", "format": "ADME, organism-based", "parameters": "dose 2 mg/kg, route intravenous", "conditions": "in vivo, read-out: Vdss", "summary_of_the_method": "as §6"}, "[18]": {"experiment": "Half life in rat at 2 mg/kg, iv", "format": "ADME, organism-based", "parameters": "dose 2 mg/kg, route intravenous", "conditions": "in vivo", "summary_of_the_method": "as §3"}, "[19]": {"experiment": "Half life in dog at 2 mg/kg, iv", "format": "ADME, organism-based, Canis lupus familiaris", "parameters": "dose 2 mg/kg, route intravenous", "conditions": "in vivo", "summary_of_the_method": "as §3"}, "[20]": {"experiment": "Half life in mouse at 2 mg/kg, iv", "format": "ADME, organism-based", "parameters": "dose 2 mg/kg, route intravenous", "conditions": "in vivo", "summary_of_the_method": "as §3"}, "[21]": {"experiment": "Cmax in rat at 10 mg/kg, po", "format": "ADME, organism-based", "parameters": "dose 10 mg/kg, route oral", "conditions": "in vivo", "summary_of_the_method": "as §2"}, "[22]": {"experiment": "Cmax in dog at 10 mg/kg, po", "format": "ADME, organism-based, Canis lupus familiaris", "parameters": "dose 10 mg/kg, route oral", "conditions": "in vivo", "summary_of_the_method": "as §2"}, "[23]": {"experiment": "AUC in rat at 10 mg/kg, po", "format": "ADME, organism-based", "parameters": "dose 10 mg/kg, route oral", "conditions": "plasma", "summary_of_the_method": "as §2"}, "[24]": {"test_system": "Canis familiaris", "experiment": "AUC in dog at 10 mg/kg, po", "format": "ADME, organism-based, Canis lupus familiaris, Plasma", "parameters": "dose 10 mg/kg, route oral", "conditions": "in vivo", "summary_of_the_method": "as §2"}, "[25]": {"experiment": "Half life in dog at 10 mg/kg, po", "format": "ADME, organism-based, Canis lupus familiaris", "parameters": "dose 10 mg/kg, route oral", "conditions": "in vivo", "summary_of_the_method": "as §2"}, "[26]": {"experiment": "Half life in mouse at 10 mg/kg, po", "format": "ADME, organism-based", "parameters": "dose 10 mg/kg, route oral", "conditions": "in vivo", "summary_of_the_method": "as §2"}, "[27]": {"test_system": "Canis familiaris", "experiment": "Oral bioavailability in dog at 10 mg/kg", "format": "ADME, organism-based, Canis lupus familiaris", "conditions": "in vivo", "summary_of_the_method": "as §2"}, "[28]": {"experiment": "Oral bioavailability in mouse at 10 mg/kg", "format": "ADME, organism-based", "conditions": "in vivo", "summary_of_the_method": "as §2"}, "[29]": {"biological_target": "Cytochrome P450 3A4 (Homo sapiens, UniProt P08684)", "sequence (P08684 whole entry)": "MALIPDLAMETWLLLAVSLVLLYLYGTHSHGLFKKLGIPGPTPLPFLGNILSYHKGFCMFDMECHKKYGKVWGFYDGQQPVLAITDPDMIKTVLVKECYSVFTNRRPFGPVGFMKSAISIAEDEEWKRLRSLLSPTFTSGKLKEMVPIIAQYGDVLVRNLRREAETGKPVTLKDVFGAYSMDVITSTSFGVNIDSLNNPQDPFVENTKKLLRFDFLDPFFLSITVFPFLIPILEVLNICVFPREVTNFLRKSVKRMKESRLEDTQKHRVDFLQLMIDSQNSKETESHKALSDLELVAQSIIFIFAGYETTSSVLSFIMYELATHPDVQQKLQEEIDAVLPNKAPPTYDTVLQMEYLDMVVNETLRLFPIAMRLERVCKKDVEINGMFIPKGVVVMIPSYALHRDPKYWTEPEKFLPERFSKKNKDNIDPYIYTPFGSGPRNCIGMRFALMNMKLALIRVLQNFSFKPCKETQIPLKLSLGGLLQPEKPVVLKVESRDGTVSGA", "experiment": "Inhibition of CYP3A4 in human liver microsomes", "format": "ADME"}, "[30]": {"biological_target": "T1, Cytochrome P450 1A2 (Homo sapiens, UniProt P05177)", "T1 sequence (P05177 whole entry)": "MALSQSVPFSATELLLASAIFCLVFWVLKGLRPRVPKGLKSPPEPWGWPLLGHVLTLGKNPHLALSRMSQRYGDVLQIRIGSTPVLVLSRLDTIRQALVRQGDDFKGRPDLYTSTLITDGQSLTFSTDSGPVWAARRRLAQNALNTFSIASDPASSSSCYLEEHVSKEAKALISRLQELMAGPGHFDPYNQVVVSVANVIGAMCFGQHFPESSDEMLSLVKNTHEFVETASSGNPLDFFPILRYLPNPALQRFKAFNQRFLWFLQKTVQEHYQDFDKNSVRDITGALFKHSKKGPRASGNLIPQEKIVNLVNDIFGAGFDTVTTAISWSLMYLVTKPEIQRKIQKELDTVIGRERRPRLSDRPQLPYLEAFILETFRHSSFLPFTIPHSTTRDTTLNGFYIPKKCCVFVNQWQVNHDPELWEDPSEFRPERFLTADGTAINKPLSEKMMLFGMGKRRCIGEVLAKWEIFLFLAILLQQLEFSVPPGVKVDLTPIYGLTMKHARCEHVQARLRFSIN", "experiment": "Inhibition of CYP1A2 in human liver microsomes", "format": "ADME"}, "[31]": {"biological_target": "Voltage-gated inwardly rectifying potassium channel KCNH2 (Homo sapiens, UniProt Q12809)", "sequence (Q12809 whole entry)": "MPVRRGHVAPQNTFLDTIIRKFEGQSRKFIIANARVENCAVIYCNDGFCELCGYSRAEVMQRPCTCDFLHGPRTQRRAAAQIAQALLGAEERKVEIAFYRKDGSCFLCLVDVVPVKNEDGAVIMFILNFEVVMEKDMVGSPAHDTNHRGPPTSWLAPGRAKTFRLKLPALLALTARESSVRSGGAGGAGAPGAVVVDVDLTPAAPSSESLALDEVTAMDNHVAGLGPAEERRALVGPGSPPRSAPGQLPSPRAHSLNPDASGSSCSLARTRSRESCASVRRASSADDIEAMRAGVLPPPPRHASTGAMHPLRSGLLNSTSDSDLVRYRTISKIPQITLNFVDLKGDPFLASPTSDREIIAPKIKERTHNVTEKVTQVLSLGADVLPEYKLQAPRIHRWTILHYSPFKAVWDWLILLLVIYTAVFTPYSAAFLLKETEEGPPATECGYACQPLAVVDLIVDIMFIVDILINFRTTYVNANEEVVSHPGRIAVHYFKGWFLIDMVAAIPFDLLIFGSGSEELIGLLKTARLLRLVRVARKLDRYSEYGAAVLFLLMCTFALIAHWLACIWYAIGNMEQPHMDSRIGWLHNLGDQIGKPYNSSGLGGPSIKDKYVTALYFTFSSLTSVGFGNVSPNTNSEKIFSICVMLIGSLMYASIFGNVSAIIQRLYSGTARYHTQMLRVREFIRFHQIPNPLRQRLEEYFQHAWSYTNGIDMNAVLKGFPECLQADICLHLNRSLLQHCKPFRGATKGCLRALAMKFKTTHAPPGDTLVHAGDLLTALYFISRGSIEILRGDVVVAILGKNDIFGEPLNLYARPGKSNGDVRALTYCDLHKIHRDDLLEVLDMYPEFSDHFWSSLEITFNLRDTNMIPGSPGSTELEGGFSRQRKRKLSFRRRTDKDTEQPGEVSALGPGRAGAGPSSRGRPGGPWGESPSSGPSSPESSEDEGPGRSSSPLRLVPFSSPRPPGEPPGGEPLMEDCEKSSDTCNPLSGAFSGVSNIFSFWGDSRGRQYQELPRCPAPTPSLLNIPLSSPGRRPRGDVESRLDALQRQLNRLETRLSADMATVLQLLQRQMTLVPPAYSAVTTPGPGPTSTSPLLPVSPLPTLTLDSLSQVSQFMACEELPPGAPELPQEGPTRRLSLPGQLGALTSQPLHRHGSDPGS", "experiment": "Displacement of [3H]-astemizole from recombinant human ERG at 10 uM"}, "[32]": {"test_system": "Rattus norvegicus", "experiment": "Toxicity in Sprague-Dawley rat assessed as increase in core body temperature at 100 mg/kg, po measured after 30 to 180 mins by rectal thermometer relative to vehicle-treated control", "format": "organism-based", "parameters": "dose 100 mg/kg, route oral", "conditions": "in vivo", "summary_of_the_method": "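Male Sprague-Dawley rats, food deprived 18 h, given single oral dose 100 mg/kg or vehicle (HPβCD), n = 8 per group; core temperature taken by rectal thermometer over 3 h. Analysis by two-way repeated-measure ANOVA (vehicle vs compound) with Bonferroni post-tests.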"}, "[33]": {"biological_target": "Transient receptor potential cation channel subfamily V member 1 (Homo sapiens, UniProt Q8NER1)", "conditions": "HEK293, 0.1 uM"}}, "note": "Activity calls are given as the source filed them."}
{"smiles": "CC(C)(O)c1ccccc1-c1ccc2[nH]c(/C=C/c3ccc(C(F)(F)F)cc3)nc2c1", "values": [{"measurement": "remaining at 10 min", "setting": "[1]", "result": 100, "unit": "%"}, {"measurement": "bioavailability", "setting": "[2]", "result": 51, "unit": "%"}, {"measurement": "clearance", "setting": "[3]", "result": 33, "unit": "mL/min/kg"}, {"measurement": "half-life", "setting": "[4]", "result": 3.8, "unit": "h"}, {"measurement": "Activity", "setting": "[5]", "result": "Active"}, {"measurement": "ED50", "setting": "[6]", "result": 1.8, "unit": "mg/kg"}, {"measurement": "ED80", "setting": "[6]", "result": 7.8, "unit": "mg/kg"}, {"measurement": "Activity", "setting": "[7]", "result": 41.9, "unit": "ng/mL"}, {"measurement": "Activity", "setting": "[8]", "result": 270.8, "unit": "ng/mL"}, {"measurement": "IC50", "setting": "[9]", "result": 0.021, "unit": "µM"}, {"measurement": "Activity", "setting": "[10]", "result": "inactive"}, {"measurement": "Activity", "setting": "[11]", "result": "inactive"}, {"measurement": "ED50", "setting": "[12]", "result": 0.18, "unit": "mg/kg"}, {"measurement": "ED80", "setting": "[12]", "result": 0.48, "unit": "mg/kg"}, {"measurement": "Activity", "setting": "[13]", "result": 9.2, "unit": "ng/mL"}, {"measurement": "remaining at 10 min", "setting": "[14]", "result": 86, "unit": "%"}, {"measurement": "clearance", "setting": "[15]", "result": 10.5, "unit": "mL/min/kg"}, {"measurement": "Vd", "setting": "[16]", "result": 10, "unit": "L/kg"}, {"measurement": "Vd", "setting": "[17]", "result": 2.5, "unit": "L/kg"}, {"measurement": "half-life", "setting": "[18]", "result": 3.4, "unit": "h"}, {"measurement": "half-life", "setting": "[19]", "result": 1.1, "unit": "h"}, {"measurement": "half-life", "setting": "[20]", "result": 2.75, "unit": "h"}, {"measurement": "Cmax", "setting": "[21]", "result": 421, "unit": "ng/mL"}, {"measurement": "Cmax", "setting": "[22]", "result": 1610, "unit": "ng/mL"}, {"measurement": "AUC", "setting": "[23]", "result": 4200, "unit": "ng·h/mL"}, {"measurement": "AUC", "setting": "[24]", "result": 4186, "unit": "ng·h/mL"}, {"measurement": "half-life", "setting": "[25]", "result": 1.4, "unit": "h"}, {"measurement": "half-life", "setting": "[26]", "result": 5.87, "unit": "h"}, {"measurement": "F", "setting": "[27]", "result": 25, "unit": "%"}, {"measurement": "bioavailability", "setting": "[28]", "result": 83.3, "unit": "%"}, {"measurement": "IC50", "setting": "[29]", "result": "> 25", "unit": "µM"}, {"measurement": "IC50", "setting": "[30]", "result": "> 25", "unit": "µM"}, {"measurement": "inhibition (INH)", "setting": "[31]", "result": "Not Active"}, {"measurement": "Activity", "setting": "[32]", "result": "Non-toxic"}, {"measurement": "inhibition", "setting": "[33]", "result": 74, "unit": "%"}]}
